{"data": "Results gathered from unrelated publications", "cell line": "HepG2", "observed": "cell growth or viability", "note": "Lines come from different studies, so protocols differ."}
{"Compound": "COc1cc([C@@H]2c3cc4c(cc3[C@@H](O[C@@H]3O[C@@H]5CO[C@@H](C)O[C@H]5[C@H](O)[C@H]3O)[C@H]3COC(=O)[C@H]23)OCO4)cc(OC)c1O", "assay": "MTT", "conditions": "75 h", "IC50": "45.9 µM"}
{"Compound": "O=[N+]([O-])c1ccc(NC(=S)N/N=C/c2cccc3cc4ccccc4nc23)cc1", "assay": "MTT", "conditions": "48 h", "IC50": "> 50 µM"}
{"Compound": "CN(C)C1CCc2[nH]c3c(C(N)=O)ccc(-c4ccccc4Cl)c3c2C1 (stereo not drawn)", "IC50": "0.26 µM"}
{"Compound": "c1ccc(Cn2nc(-c3ncc(-c4ccccc4)s3)c3ccccc32)cc1", "conditions": "48 h", "IC50": "27.7 µM"}
{"Compound": "O=C1CSC(=Nc2cc(C(F)(F)F)ccc2-c2nnc(N3C(=O)CSC3=Nc3ccc([N+](=O)[O-])cc3)s2)N1c1ccc([N+](=O)[O-])cc1", "assay": "MTT", "IC50": "73.1 µM"}
{"Compound": "O=C(/C=C/c1ccc(F)cc1)c1nc2ccccc2n1Cc1cn([C@@H]2O[C@H](CO)[C@H](O)[C@H](O)[C@H]2O)nn1", "assay": "LDH", "conditions": "48 h", "IC50": "1.64 µM"}
{"Compound": "O=C1CS/C(=N\\c2cc(C(F)(F)F)ccc2-c2nnc(N3C(=O)CS/C3=N\\c3ccc(Cl)cc3)s2)N1c1ccc(Cl)cc1", "assay": "MTT", "IC50": "48.1 µM"}
{"Compound": "CC(C)(C)[C@H](NC(=O)/C=C/c1ccc(OP(=O)(O)O)cc1)C(=O)N1CCC[C@H]1C(=O)N(c1ccccc1)c1ccc(I)cc1", "assay": "CCK-8", "IC50": "2.23 µM"}
{"Compound": "CCOc1ccc(Nc2c3c(nc4ccccc24)CCC3)cc1", "assay": "resazurin", "conditions": "72 h", "IC50": "11.3 µM"}
{"Compound": "CC(=O)c1nc2ccccc2n1Cc1cn([C@@H]2O[C@H](CO)[C@H](O)[C@H](O)[C@H]2O)nn1", "assay": "LDH", "conditions": "48 h", "IC50": "1.67 µM"}
{"Compound": "O=C1CS/C(=N\\c2cc(C(F)(F)F)ccc2-c2nnc(N3C(=O)CS/C3=N\\c3ccc(-c4ccccc4)cc3)s2)N1c1ccc(-c2ccccc2)cc1", "assay": "MTT", "IC50": "87.7 µM"}
{"Compound": "C#Cc1cccc(Nc2ncnc3cc(OCCOC)c(OCCOC)cc23)c1", "assay": "LDH", "conditions": "48 h", "IC50": "2.07 µM"}
{"Compound": "CC/C(=C(\\c1ccccc1)c1ccc(OCCN(C)C)cc1)c1ccccc1", "IC50": "17.4 µM"}
{"Compound": "O=C1CS/C(=N\\c2ccc(F)cc2O)N1c1nnc(-c2ccc(C(F)(F)F)cc2/N=C2\\SCC(=O)N2c2ccc(F)cc2O)s1", "assay": "MTT", "IC50": "19.5 µM"}
{"Compound": "C/C(=C\\C(=O)N[C@H](C(=O)N1CCC[C@H]1C(=O)N(c1ccccc1)c1ccc(I)cc1)C(C)(C)C)c1ccc(OP(=O)(O)O)cc1", "assay": "CCK-8", "IC50": "6.09 µM"}
{"Compound": "FC(F)(F)c1ccc(-c2noc(-c3nn(Cc4ccc(Cl)cc4Cl)c4ccccc34)n2)cc1", "conditions": "48 h", "IC50": "251 µM"}
{"Compound": "Nc1ncnc2c1ncn2CCN1C(=O)C(=O)c2cc(Cl)ccc21", "assay": "SRB", "IC50": "5.62 µM"}
{"Compound": "COc1ccc2c(-c3ncc(-c4ccccc4)o3)nn(Cc3ccccc3)c2c1", "conditions": "48 h", "IC50": "89.7 µM"}
{"Compound": "COc1ccc(NC(=S)N/N=C/c2cccc3cc4ccccc4nc23)cc1", "assay": "MTT", "conditions": "48 h", "IC50": "> 50 µM"}
{"Compound": "Fc1ccc2c(-c3nnc(Cc4ccccc4)s3)nn(Cc3ccccc3)c2c1", "conditions": "48 h", "IC50": "29.1 µM"}
{"Compound": "COc1ccc(N(Cc2csc(-c3ccccc3)n2)C(=O)CCCCCC(=O)NO)cc1", "assay": "MTT", "conditions": "72 h", "IC50": "0.12 µM"}
{"Compound": "O=C(/C=C/c1ccc(F)cc1)c1nc2ccccc2n1Cc1cn([C@@H]2OC[C@@H](O)[C@H](O)[C@H]2O)nn1", "assay": "LDH", "conditions": "48 h", "IC50": "1.63 µM"}
{"Compound": "FC(F)(F)c1ccc(-c2nnc(-c3nn(Cc4ccc(Cl)cc4Cl)c4ccccc34)o2)cc1", "conditions": "48 h", "IC50": "304 µM"}
{"Compound": "O=C1CSC(=Nc2cc([N+](=O)[O-])ccc2[N+](=O)[O-])N1c1nnc(-c2ccc(C(F)(F)F)cc2N=C2SCC(=O)N2c2cc([N+](=O)[O-])ccc2[N+](=O)[O-])s1", "assay": "MTT", "IC50": "80.2 µM"}
{"Compound": "CCOC(=O)c1c(-c2ccc(OC)cc2)oc2ccc(OCc3cn(Cc4ccccc4)nn3)c(CN3CCCCC3)c12", "assay": "resazurin", "conditions": "18 h", "IC50": "70.5 µM"}
{"Compound": "CC(=O)O[C@@H]1[C@@H](OC(C)=O)[C@H](OC(C)=O)CO[C@H]1n1cc(Cn2c(C(C)=O)nc3ccccc32)nn1", "assay": "LDH", "conditions": "48 h", "IC50": "1.65 µM"}
{"Compound": "CC(C)c1nc(N(C)S(C)(=O)=O)nc(-c2ccc(F)cc2)c1/C=C/[C@@H](O)C[C@@H](O)CC(=O)O", "assay": "MTT", "conditions": "24 h", "IC50": "59.1 µg/mL"}
{"Compound": "Clc1ccc(Cn2nc(-c3nc(-c4ccccc4)no3)c3ccccc32)c(Cl)c1", "conditions": "48 h", "IC50": "59.9 µM"}
{"Compound": "Fc1ccc(NC(=S)N/N=C/c2cccc3cc4ccccc4nc23)cc1", "assay": "MTT", "conditions": "48 h", "IC50": "> 50 µM"}
{"Compound": "O=C1CS/C(=N\\c2cc(C(F)(F)F)ccc2-c2nnc(N3C(=O)CS/C3=N\\c3ccc(F)cc3)s2)N1c1ccc(F)cc1", "assay": "MTT", "IC50": "24.1 µM"}
{"Compound": "Cc1c2c(nn1C)CSCc1cc(n(C)n1)CSc1cc(c3ccccc3c1)OCCCc1c(C(=O)O)n(C)c3c-2c(Cl)ccc13", "assay": "CCK-8", "IC50": "50 µM"}
{"Compound": "COc1cccc2c1C(=O)c1c(O)c3c(c(O)c1C2=O)C[C@@](O)(C(=O)CO)C[C@@H]3O[C@H]1C[C@H](N)[C@H](O)[C@H](C)O1", "assay": "LDH", "conditions": "48 h", "IC50": "3.81 µM"}
{"Compound": "C#CCOc1ccc2oc(-c3ccc(OC)cc3)c(C(=O)OCC)c2c1CN1CCCCC1", "assay": "resazurin", "IC50": "34.5 µM"}
{"Compound": "c1ccc(Cc2nnc(-c3nn(Cc4ccccc4)c4ccccc34)o2)cc1", "conditions": "48 h", "IC50": "68.6 µM"}
{"Compound": "O=C1CS/C(=N\\c2cc(C(F)(F)F)ccc2-c2nnc(N3C(=O)CS/C3=N\\c3ccc(F)c(O)c3)s2)N1c1ccc(F)c(O)c1", "assay": "MTT", "IC50": "22.5 µM"}
{"Compound": "CSc1ccccc1-c1cc(C(N)=O)c2[nH]c3c(c2c1)CC(N)CC3 (stereo not drawn)", "IC50": "2.46 µM"}
{"Compound": "COc1ccc(N(Cc2csc(-c3ccc(C)cc3)n2)C(=O)CCCCCC(=O)NO)cc1", "assay": "MTT", "conditions": "72 h", "IC50": "0.19 µM"}
{"Compound": "COc1cc([C@@H]2c3cc4c(cc3[C@@H](O[C@@H]3O[C@@H]5CO[C@@H](C)O[C@H]5[C@H](O)[C@H]3O)[C@H]3COC(=O)[C@H]23)OCO4)cc(OC)c1O", "assay": "MTT", "IC50": "44.5 µM"}
{"Compound": "N=C(CC(O)c1cc2c(F)cc(F)cc2c2cc(C(F)(F)F)ccc12)Nc1ccc(Br)cc1 (stereo not drawn)", "assay": "neutral red", "conditions": "24 h", "IC50": "9.7 µM"}
{"Compound": "S=C(N/N=C/c1cccc2cc3ccccc3nc12)Nc1ccccc1", "assay": "MTT", "conditions": "48 h", "IC50": "> 50 µM"}
{"Compound": "COc1cccc2c1C(=O)c1c(O)c3c(c(O)c1C2=O)C[C@@](O)(C(=O)CO)C[C@@H]3O[C@H]1C[C@H](N)[C@H](O)[C@H](C)O1", "conditions": "96 h", "IC50": "0.109 µM"}
{"Compound": "Fc1ccc2c(-c3nnc(Cc4ccccc4)s3)nn(Cc3ccc(Cl)cc3Cl)c2c1", "conditions": "48 h", "IC50": "230 µM"}
